The text below walks through data of ChEMBL document CHEMBL3085650, “Extending the record of bis-γ-pyrone polypropionates from marine pulmonate mollusks” (J Nat Prod, 2013).

Molecules are shown by their SMILES.

The nature of test [1]: Growth inhibition of human U373 cells after 72 hrs by MTT assay. In kind it is functional, cell-based, U-373MG ATCC. As to conditions: U373 MG. In outline: (§1)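 Human cancer cell lines (from ATCC, ECACC or DSMZ) cultured 72 h with compound; viable cells measured by MTT colorimetric assay, where mitochondrial succinate dehydrogenase reduces yellow MTT to blue formazan, read by spectrophotometry. Optical density of treated versus control cells gives growth inhibition, expressed as IC50 (μM). Camptothecin and etoposide served as reference compounds.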
(In general: Tetrazolium dyes change colour on reduction, which living cells bring about.)

Another test relates to A549. Description: Growth inhibition of human A549 cells after 72 hrs by MTT assay. Format: functional, cell-based. As to conditions: A549, 72 h. In outline:
as §1

Test [2] in a line: Growth inhibition of human Hs683 cells after 72 hrs by MTT assay. In kind it is functional, cell-based. Conditions: Hs 683, 72 h. In outline:
as §1

For another test, the system named is SK-MEL-28. The test is described as follows: Growth inhibition of human SK-MEL-28 cells after 72 hrs by MTT assay. Format: functional, cell-based. As to conditions: SK-MEL-28, 72 h. In outline:
as §1

The test system of a further test is PC-3. The test is described as follows: Growth inhibition of human PC3 cells after 72 hrs by MTT assay. Conditions: PC-3, 72 h. In kind it is functional, cell-based. In outline:
as §1

In the next test the test system is MCF7. Description: Growth inhibition of human MCF7 cells after 72 hrs by MTT assay. Format: functional, cell-based. As to conditions: MCF7, 72 h. In outline: as §1

For `CC[C@@]1(O)C(=O)OCc2c1cc1n(c2=O)Cc2cc3ccccc3nc2-1` [CAMPTOTHECIN], the IC50 in test [1] is 0.015 µM; in the test with A549, less than 0.01 µM; in test [2], less than 0.01 µM; in the test with SK-MEL-28, less than 0.01 µM; in the test with PC-3, 0.01 µM; in the test on MCF7, less than 0.01 µM.
In the case of `CCC(=O)[C@H](C)c1oc([C@H](C)[C@@H]2O[C@](O)([C@@H](C)c3oc(CC)c(C)c(=O)c3C)[C@@H](C)[C@@H](O)[C@@H]2C)c(C)c(=O)c1C`, the IC50 (in test [1]; in the test on A549; in test [2]; in the test on SK-MEL-28; in the test with PC-3; with MCF7) was greater than 100 µM throughout.
As to `CCC(=O)O[C@@H](/C(C)=C/[C@@H](C)c1oc(CC)c(C)c(=O)c1C)[C@H](C)[C@@H](OC(=O)CC(C)C)[C@@H](C)c1oc([C@@H](C)[C@H](CC)OC(C)=O)c(C)c(=O)c1C`, the IC50 in test [1] turned out to be 9 µM; in the test with A549, 3 µM; in test [2] it was 3 µM; in the test on SK-MEL-28 it was 7 µM; in the test on PC-3, 2 µM; in the test with MCF7, 4 µM.
As to `CCc1oc([C@H](C)/C=C(\C)[C@H](OC(C)=O)[C@H](C)[C@@H](OC(=O)CC(C)C)[C@@H](C)c2oc([C@@H](C)[C@@H](O)CC)c(C)c(=O)c2C)c(C)c(=O)c1C`, the IC50 was found to be 21 µM in test [1]; 15 µM in the test on A549; 30 µM in test [2]; 25 µM in the test with SK-MEL-28; 3 µM with PC-3; 15 µM in the test on MCF7.
On to `CCC(=O)O[C@@H](/C(C)=C/[C@@H](C)c1oc(CC)c(C)c(=O)c1C)[C@H](C)[C@@H](OC(=O)CC(C)C)[C@@H](C)c1oc([C@@H](C)[C@@H](O)CC)c(C)c(=O)c1C`, for which the IC50 in test [1] came out at 21 µM; in the test on A549, 12 µM; in test [2], 13 µM; in the test on SK-MEL-28 it was 25 µM; in the test on PC-3, 3 µM; in the test with MCF7 it was 12 µM.
As to `COc1cc([C@@H]2c3cc4c(cc3[C@@H](O[C@@H]3O[C@@H]5CO[C@@H](C)O[C@H]5[C@H](O)[C@H]3O)[C@H]3COC(=O)[C@H]23)OCO4)cc(OC)c1O` [ETOPOSIDE], the IC50 was 25 µM in test [1]; 2 µM in the test on A549; 2 µM in test [2]; 3 µM in the test on SK-MEL-28; greater than 100 µM in the test with PC-3; 4 µM in the test with MCF7.
For `CCc1oc([C@H](C)/C=C(\C)[C@H](O)[C@H](C)[C@@H](OC(=O)CC(C)C)[C@@H](C)c2oc([C@@H](C)[C@@H](O)CC)c(C)c(=O)c2C)c(C)c(=O)c1C`, the IC50 (in test [1]; in the test with A549; in test [2]; with SK-MEL-28; with PC-3; with MCF7) was greater than 100 µM each time.
On to `CCc1oc([C@H](C)/C=C(\C)[C@H](OC(C)=O)[C@H](C)[C@@H](OC(=O)CC(C)C)[C@@H](C)c2oc([C@@H](C)[C@H](CC)OC(C)=O)c(C)c(=O)c2C)c(C)c(=O)c1C`, for which the IC50 was 32 µM in test [1]; 28 µM in the test with A549; 24 µM in test [2]; 33 µM in the test with SK-MEL-28; 7 µM with PC-3; 25 µM in the test with MCF7.
Take `CCC(=O)[C@H](C)c1oc([C@H](C)[C@@H]2O[C@](O)([C@@H](C)c3oc(CC)c(C)c(=O)c3C)[C@@H](C)[C@@H](OC(=O)CC(C)C)[C@@H]2C)c(C)c(=O)c1C`: the IC50 worked out at 25 µM in test [1]; 26 µM with A549; 23 µM in test [2]; 23 µM in the test on SK-MEL-28; 16 µM with PC-3; 21 µM in the test on MCF7.
For the compound `CCC(=O)[C@@H](C)c1oc([C@H](C)[C@@H]2O[C@](O)([C@@H](C)c3oc(CC)c(C)c(=O)c3C)[C@@H](C)[C@@H](O)[C@@H]2C)c(C)c(=O)c1C`, the IC50 in test [1] was greater than 100 µM; in the test on A549 it was greater than 100 µM; in test [2] it was greater than 100 µM; in the test with SK-MEL-28, greater than 100 µM; in the test with PC-3, 82 µM; with MCF7 it was 87 µM.

A word on the IC50: it is the concentration that inhibits the measured activity by half. A low value points to inhibition by little substance.
